System: MS2 coat protein
Experiment: apparent Kd, MS2 coat protein; higher = weaker binding; RNA-MaP array; FMN 200 µM where present
Summary of the method: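 The apparent Kd is reported as the median of filtered per-cluster binding-curve fits. To get these curves, designs transcribed by stalled E. coli RNA polymerase on Illumina sequencing-chip clusters were titrated with SNAP-549-labelled MS2 coat protein from 0.7 or 1.5 nM, doubling to 3 µM. Titrations were run without and then with constant ligand in 100 mM Tris-HCl pH 7.5, 80 mM KCl, 4 mM MgCl2, BSA, DTT, yeast tRNA and Tween-20, and green signal was normalised to red-channel RNA signal and control-cluster median Fmax.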

[1] = designed as: ON switch for flavin mononucleotide, no ligand
[2] = ligand present: flavin mononucleotide, designed as: ON switch for flavin mononucleotide
[3] = designed as: OFF switch for flavin mononucleotide, no ligand
[4] = ligand present: flavin mononucleotide, designed as: OFF switch for flavin mononucleotide

Sequence	apparent Kd [1]	apparent Kd [2]	apparent Kd [3]	apparent Kd [4]
ACAUGAGGAUCACCCAUGUUGAAUUAGGAUAUUUGACUGCACAUGAGGUUCUCCCAUGUUCUACCGGAGAAGGGAUUAAUAAUU	549 nM	240 nM		
GCGAUUUUGUAGAAGGUACGUGAUUAGUCAAAGUAAGGAUAUACUGACAUGAGGAUCACCCAUGUAUUAAUAGUUAACAGUCGC	94.6 nM	23.1 nM		
AGCUGUGGCCGAGGAUAUCUAACCUUCAUAACCGAAAUAUAAUCGGACAUGAGGAUCACCCAUGUAGAGAAGGCGGUCUCAGCA			18.2 nM	191 nM
AAGAUACAUGAGGAUCACCCAUGUCGAGAGAGACGAGGAUAUCUGAAUCGAUUAGAUUACGGAGAAGGCGUGAAAA	31.5 nM	25.6 nM		
UUAAAUCAUGUAGGAUAUGCAUGGCGAAGCUACGCAGAAGGACAUGAGGAUCACCCAUGUUAUAGCGACCAAGUUAGGUUGCAA			88.7 nM	211 nM
AAAUAGCAUGAGGAUAUUGGACUGGAUUCAGUACGAGAAGGCAUGACAUGAGGAUCACCCAUGUUGUGUUGGGA			19.7 nM	44.8 nM
GAGAUGUGAGGAUAUCUGGACCGUGGAAGAGCCACGGUCCGAGAGAAGGCACAUGAGGAUCACCCAUGUGAUGA			38.4 nM	171 nM
UGGUACUAGGGAGGAUAUGGGAAGAUACAUGAGGAUCACCCAUGUUUAAGAAUGCCGAGAGGCAACUAGAAGGCCCGAGUACCU	456 nM	21.6 nM		
AGCUAGUGAGGAUAUACAAGAAUAUAAACGAACAUAAAGGGACAUGAGGAUCACCCAUGUAGAAGGCACUAGCA			37.6 nM	243 nM
ACGACAAAAGUCGAACGAUGUAGCAGAAGGACAUGAGGAUCACCCAUGUAAAAUGUAACAGCCAUGUAGGAUAUGCAAAAUCGA			37.7 nM	159 nM
UUUAUAAAUUAGAAGGCGUGAUAAAAUACAAUAAACAUGAGGAUCACCCAUGUGUACCCAUGUUAUGAGGAUAUAGUCAUAUAU	462 nM	377 nM		
AAUAUGAGCUGGAAUAAACUCAAAACAUGAGGAUCACCCAUGUAGGAUAUCAGCACGAUAAGUGCUGAGAAGGACAACCAGCUC			13.8 nM	15.5 nM
AAUUUGUGAAAAUUACAUGAGGAUCACCCAUGUUAGGGAAUGCAGGAUAUGUGGUUUAUUAUUUUACAGAAGGGCAAUAAUUUU	95.9 nM	53.6 nM		
ACGUGGAGUCCGCAACAGAACACACAGGAUAUGAGUGGGCACAUGAGGAUCACCCAUGUUACGGAUCAGAAGGGUGUGCUCAUG	449 nM	56.3 nM		
AGAUGACAAAGUCAUCUCUGACAGACAUGAGGAUCACCCAUGUAGGAUAUACUACUCAAAGAGUAGUAGAAGGACAUGUGUCUU			33 nM	95.7 nM
CGGCGGAAAGGAUAUGCAGAAAUAUCAAAAUGUGGGCCACGACAUGAGGAUCACCCAUGUAGAAGGUUCAGCCG			15.5 nM	12.7 nM
CUUUUGUGAGGAUAUCAGUAGUUAAAUAAUAAAAUUACUACUGAGAAGGCACAUGAGGAUCACCCAUGUUCCUC			36.4 nM	201 nM
CGAUAGGACAGAGGAUAUACACAUGAGGAUCACCCAUGUGAUUUCGGCGCGAAAGCGCCAAACAUGUAGAAGGCUGUCCUAUCG			11.3 nM	4.89 nM
AAGGUACAUGAGGAUCACCCAUGUGGGUCGAACGCAGGAUAUCGCCGUUGGCCCUGGCGGCGAGAAGGGUGCCGAA	189 nM	175 nM		

Sequence	apparent Kd [1]	apparent Kd [2]	apparent Kd [3]	apparent Kd [4]
CCCUCACAUGAGGAUCACCCAUGUCAGGAUAUCUCACAUCGGCCUUAGGCCAAUGUCAAGAGAAGGGACGUAUC			22.3 nM	33.9 nM
ACGGUGGUCACAGGAUAUCCAGCCCGCGUGCCUGGAGAAGGGUGACUCAGAACCACAUGAGGAUCACCCAUGUGCCUUGCCGUA	140 nM	33.4 nM		
AGAAUGGGCGAGAAGGGAGUACAUGAGGAUCACCCAUGUGGUUGAUGGUGCUCAGGAUAUCGAAGGACCAGGGAGCGUCUCUGG			185 nM	302 nM
GUCACUAGAGGAUAUACAAUGGUAUAUGAUCCUAGAGACAUACAUGAGGAUCACCCAUGUAGAAGGCUAGUAUU			64.6 nM	43.5 nM
AAAGAUGGAGGAUAUACAUGAGGAUCACCCAUGUAGAAAAAAAAUUGGGAAAAAGAAAGUAGAAGGCCAAAAAA			41 nM	91.1 nM
UUUUCGUGAGGAUAUCAGUAGUAAAUAAAUAAAAUUACUACUGAGAAGGCACAUGAGGAUCACCCAUGUUCCUU			12.7 nM	22.9 nM
CCGACUUACUAGGAUAUCAGAGUCGAAAGACUCUGAGAAGGAGUAACAUGAGGAUCACCCAUGUGUCCUAUCGG			23.3 nM	77.7 nM
AAAAAGCGAGGAUAUACAUGAGGAUCACCCAUGUGAAAGUCGAAAAAAAAGACAAAAAGUAGAAGGCGCAAAAA			23.2 nM	26.7 nM
GCCAAGCUAGGAUAUACCCAGGGUUUGUUCUCUAACAACACACAUGAGGAUCACCCAUGUAGAAGGAGCCGGGA			38.3 nM	81 nM
GCUGCAUAGGCAGGAUAUGCAACAAUGAGAUGAAAAUACAUCUCAUUGACAUGAGGAUCACCCAUGUAGAAGGGCCUGUGCAGU			16.3 nM	18.9 nM
UUUUAACAUGAGGAUCACCCAUGUGAGGAUAUCGAUAUUUUUAUUAAUAUUAAUAAAACGAGAAGGCACAUUUU				90.2 nM
AGAAACUACGAGAAGGACAUGAGAACCUUCAAUUACAUGAGGAUCACCCAUGUAGGAUAUCGUAGUUUCAGGAUCGUGAGAUCA			12.7 nM	86 nM
GUUUCUAUAAGUUAUAUUUAACAGUCAGAAGGUGAUACUACGACAUGAGGAUCACCCAUGUAAUUCAAGGAUAUGAACUUAAUC	1570 nM	999 nM		
UUUUUGUGAGGAUAUUAGUAGUAAAAAAAUAAAAUUACUACUGAGAAGGCACAUGAGGAUCACCCAUGUUCCUC			35.7 nM	174 nM
CUCAAGUUAGGAUAUUGACGCCCAAGACGGCGUCUUGGGCACAAGAAGGGACAUGAGGAUCACCCAUGUCAAUA			24.1 nM	27.7 nM
GCACGGAGUGUAGGAUAUUAGUGCGAUUAGCACUGAGAAGGACAUGAGGAUCACCCAUGUUCCUCAAUAACAUACCUUCCGUGC			13.8 nM	10.6 nM
UGUCGGAGAAGAGGAUAUUACAUGAGGAUCACCCAUGUAUGAACCAAUAGCUGGAAACAGCAAUGUAAGAAGGCUGCUCCGACA			5.32 nM	23.1 nM
AGCUGGAGAGGAUAUACGUAGGAAAAAAAAGUCUGAUCACUACAUGAGGAUCACCCAUGUAGAAGGCUCUGGCA			21.2 nM	62.2 nM
AGUAGAUCAGGAUAUACGUAAAUGGUAAUUAUGUAACUUAUACAUGAGGAUCACCCAUGUAGAAGGGAUCUACA			19.4 nM	51.9 nM

Sequence	apparent Kd [1]	apparent Kd [2]	apparent Kd [3]	apparent Kd [4]
AAAGCUCAGAUAGGAUAUAUAGGAUAACUUAAGACCUAACAUGAGGAUCACCCAUGUGAUUAUUCGUAGAAGGAUCAUUGAACC	195 nM	209 nM		
UGCAUGUCAGGAUAUCGUGCAUACAACGAAAGUUCUAUGUGCGAGAAGGGACAUGAGGAUCACCCAUGUCUUCG			24 nM	67.4 nM
GCCUUAUCGGUCAGGAUAUACACCCGCCAGUUGUUGUAGAAGGGACAUGAGGAUCACCCAUGUACAUUACAUUG			21.2 nM	33.8 nM
UAUGUGUCAGGAUAUUGUUAGUUUAGUUGUUUGUAUUAGUUCGAGAAGGGACAUGAGGAUCACCCAUGUUGUUU			30.9 nM	28.6 nM
ACAUACAUUCGAGGAUAUCGGUGAACAAAUUAACGAGAAGGCGAUAUAAGUUUUAAUCUUAUGAACAUGAGGAUCACCCAUGUA	26.4 nM	24.3 nM		
CGCUGUCAUGCAGGAUAUGCAUUGGAUUACAAUGCAGAAGGGCGAUUACAUGAGGAUCACCCAUGUGUAGACAGUGAAGAAGAG	415 nM	34.4 nM		
UCACGGGAUUGAGGAUAUAUAUUAAUUUUUACAAUAGAAGGCAAAUUUUUAGUUUUUUCACUUUACAUGAGGAUCACCCAUGUU			27.5 nM	25.5 nM
AGCUGUGGCAGAGGAUAUACUACUAUAAUCCAUUGCAAAUAGCGAUGGACAUGAGGAUCACCCAUGUAGAAGGCUGUCUCAGCA			38.9 nM	153 nM
UGUCGGAGCAGAGGAUAUUACAUGAGGAUCACCCAUGUAUGAACCAAUAGCUGGAUACAGCAAUGUAAGAAGGCUGCUCCGACA			9.16 nM	89.2 nM
AAUAAAUAGGAGGAUAUCGUAUCGGAAACGAUACGAGAAGGUCUAACAUGAGGAUCACCCAUGUUCCUCAAUAA			33.1 nM	95.8 nM
UCGUACAUUCGAGGAUAUCGGUGAUUAAUAAUACGAGAAGGCGAUUUUAGGCAUAAAGCCUUAGACAUGAGGAUCACCCAUGUA	89.7 nM	53.7 nM		
ACUAAGAGAGGAUAUACUAACAAACCUCAAACAUACAUCAAACAUGAGGAUCACCCAUGUAGAAGGCUCAAACU			30.5 nM	31.6 nM
CGAAUACGCGUGAGGAUAUCGUUCGAAUAUUGCGAUGAGAAGGCACAUGAGGAUCACCCAUGUAGGUAUCCUGG			73.2 nM	120 nM
CGGUCGAUGUAAGGAUAUCGACUGGAAUACAGUCGAGAAGGUACAUGAGGAUCACCCAUGUAAACCUAUAAUAAAUAACGACCG			11.7 nM	14.4 nM
AUAAAACAUGAGGAUCACCCAUGUCAACAAAGUCGAGGAUAUGGGCAAUUAAAAUAAGAACCAGAAGGCGAAUAAU	172 nM	39.8 nM		
GUACAUACAAAGUUACAUGAGGAUCACCCAUGUUUAUUGGGAAGAAGGGUAACAUUAUUAGAUGUAUAGGAUAUUUCACAAUUG	511 nM	316 nM		
CUCUUGGCAGGAUAUGCUCUCUUAGACAUGAGGAUCACCCAUGUGUUCAUUCUUUCUUUUGCAGAAGGGCCUUAAC			87.1 nM	82.8 nM
GGGUAACAUGAGGAUCACCCAUGUGAGGAUAUCCUAGGGAUGGAAGCCCGGCCAACCAGGAGAAGGUACUAAAG			83.2 nM	89.7 nM

From the EternaBench riboswitch data
